MPTP block = blocks calcium-induced mitochondrial swelling; inhibition, % at 10 µM; isolated mouse mitochondria, Ca2+ swelling absorbance, 30 min; 1.4% of 360,000 active;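 active means inhibition of 50% or more, scaled per plate between neutral and stimulator controls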;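 further: 0% = DMSO wells given calcium and 100% = 1 mM EGTA wells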
OX1R antag-1 = blocks the human orexin 1 receptor; CHO/OX1R cells, Fluo-8 calcium fluorescence, orexin A; inhibition, % at 5 µM; 0.43% of 330,000 active; O43613;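 active means inhibition above its plate's threshold, mean inhibition of all tested compounds on the plate plus 3 SD, cut at about 37% in these data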;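 further: 0% = orexin A challenge wells and 100% = SB-334867-A antagonist wells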
Target sequence (O43613 whole entry, looked up): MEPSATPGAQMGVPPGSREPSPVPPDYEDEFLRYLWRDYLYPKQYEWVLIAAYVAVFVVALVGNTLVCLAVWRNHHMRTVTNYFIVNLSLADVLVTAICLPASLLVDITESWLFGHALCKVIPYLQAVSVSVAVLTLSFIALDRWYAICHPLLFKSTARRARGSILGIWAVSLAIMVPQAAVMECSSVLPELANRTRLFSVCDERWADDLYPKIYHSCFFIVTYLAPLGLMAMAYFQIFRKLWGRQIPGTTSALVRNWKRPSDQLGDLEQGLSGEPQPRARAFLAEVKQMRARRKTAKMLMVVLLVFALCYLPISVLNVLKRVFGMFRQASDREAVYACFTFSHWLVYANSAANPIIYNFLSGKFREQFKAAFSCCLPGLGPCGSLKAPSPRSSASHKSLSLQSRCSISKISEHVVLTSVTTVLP
GPR7 antagonist = antagonists of human GPR7 (neuropeptides B/W receptor 1); P48145; GPR7-expressing cells, fluorescence antagonist assay; inhibition, % at 4.4 µM; 1.1% of 290,000 active; AID 1861; in the data active means inhibition above about 16%, passing the limit was not always enough;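 further: cells stimulated with the agonist NPW; 0% = agonist with vehicle and 100% = vehicle without agonist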
Target sequence (P48145 whole entry, looked up): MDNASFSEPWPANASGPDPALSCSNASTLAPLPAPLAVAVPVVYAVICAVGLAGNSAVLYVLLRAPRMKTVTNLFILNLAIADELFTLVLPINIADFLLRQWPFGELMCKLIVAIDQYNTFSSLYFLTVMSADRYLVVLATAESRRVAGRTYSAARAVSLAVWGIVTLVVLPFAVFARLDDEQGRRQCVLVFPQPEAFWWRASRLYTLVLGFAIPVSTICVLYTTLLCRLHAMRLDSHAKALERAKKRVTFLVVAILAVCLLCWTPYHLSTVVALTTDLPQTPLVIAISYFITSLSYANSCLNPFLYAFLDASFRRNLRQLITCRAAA
OX1R antag-2 = blocks the human orexin 1 receptor; O43613; OX1R-expressing cells, FRET antagonist read-out; inhibition, % at 6.6 µM; 1.8% of 330,000 active; AID 485270; in the data active means inhibition mostly above about 38%, no sharp cut-off; inactive means mostly below about 40%;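 further: 0% = agonist challenge alone and 100% = reference antagonist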
CHO parental Ca = counter-screen: ATP calcium response change in parental CHO cells; parental CHO-K1, ATP-induced calcium, Fluo-8 fluorescence; 0.63% of 330,000 active; AID 463079; inhibition, % at 5.6 µM;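 active means inhibition above that plate's mean sample inhibition plus 3 SD, cut at about 26% in these data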;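 further: 0% = ATP-challenged DMSO wells and 100% = DMSO wells without ATP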
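Test system: untransfected parental CHO cell line; also added: ATP stimulus; dosing: 5.6 µM, single dose; signal: calcium-sensitive Fluo-8 fluorescence; measure: percent inhibition of ATP-evoked calcium rise, normalized to controls; benchmarks: low control ATP plus DMSO, high control DMSO only; replication: one well per compound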
OX1R Fluo8 conf = confirmation of human orexin 1 receptor antagonists; shares compounds with OX1R antag-1; CHO/OX1R cells, orexin A calcium Fluo-8 fluorescence; inhibition, % at 5 µM; 38% of 1,100 active; AID 492963; in the data active means inhibition above about 29%;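 further: 0% = agonist challenge alone and 100% = reference antagonist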
CHO Ca counter = counter-screen for OX1R antagonists: effect in parental CHO cells. 9.3% of 1,100 active. shares compounds with OX1R antag-1. parental CHO-K1, ATP-induced calcium, Fluo-8 fluorescence. inhibition, % at 5.6 µM;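 active means inhibition above a per-plate limit, the mean inhibition of that plate's test compounds plus 3 SD, cut at about 25% in these data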;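 further: 0% = ATP challenge with DMSO and 100% = DMSO without ATP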
OX1R HTRF confirm = OX1R (human) antagonism, HTRF confirmed; shares compounds with OX1R antag-2; OX1R-expressing cells, HTRF antagonist assay; inhibition, % at 6.6 µM; 49% of 1,800 active; AID 492964; in the data active means inhibition above about 55%;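 further: CHO cells expressing OX1R stimulated with orexin A at about EC80; 0% = agonist challenge alone and 100% = reference antagonist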
CHO-K1 HTRF cnt = signal in parental CHO-K1 cells, OX1R antagonist counter-screen | shares compounds with OX1R antag-2 | HTRF counterscreen | inhibition, % at 6.6 µM | 48% of 1,800 active | AID 493232; in the data active means inhibition above about 17%;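 further: 0% = agonist challenge with vehicle and 100% = vehicle alone without agonist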
MPTP counter = membrane potential counter-screen of mitochondrial pore inhibitors. isolated mitochondria, Rhodamine 123 fluorescence. 78% of 5,000 active. inhibition, % at 10 µM. shares compounds with MPTP block; in the data active means inhibition above about 22%;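 further: 0% = DMSO vehicle and 100% = positive control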
MPTP abs DR = dose response confirmation of mitochondrial permeability transition pore inhibitors; shares compounds with MPTP block; isolated mitochondria swelling, absorbance; IC50, µM; 58% of 780 active; AID 651561; in the data active means IC50 below about 20 µM
MPTP counter DR = MPTP inhibitor counter-screen activity, dose response | shares compounds with MPTP block | isolated mitochondria counterscreen, fluorescence read-out | IC50, µM | 49% of 780 active | AID 651564; in the data active means IC50 below about 80 µM
* marks the source's active call; other numbers are inactive results; / = no result given. Shown are actives, neighbours in structure and some others; about 3.8% of the full set was active somewhere.

SMILES	MPTP block	OX1R antag-1	GPR7 antagonist	OX1R antag-2	CHO parental Ca	OX1R Fluo8 conf	CHO Ca counter	MPTP counter	others
CC1=C(C(=O)OCc2ccc3c(c2)OCO3)C(c2cccc([N+](=O)[O-])c2)NC(=O)N1 (configuration not stated)	-0.5	24.9	-3.3	11.8	-0.2	5.2	-8.3	/
O=[N+]([O-])c1ccc(Nc2ccc3ccccc3c2)nc1	78.2*	45.5*	1.2	35.2	0.2	22.4	4.2	58.6*
COc1cccc(C(=O)Nc2cccc(-c3nnc(-c4ccccc4)o3)c2)c1	12.5	43.8	/	14.5	1.6	-0.1	-13.2	/
O=C(CN(C(=O)c1ccccc1Cl)C1CCCCC1)Nc1ccc(Cl)c([N+](=O)[O-])c1	87.9*	35.9	14.8	18.4	11.5	19.6	6.2	79.7*
O=[N+]([O-])c1cccc2c(N3CCCC3)ccnc12	11.6	2.6	-11.9	131.6*	-5.1	/	/	/	OX1R HTRF confirm=61.2*;CHO-K1 HTRF cnt=101.1*
CC1CCCCN1C(=O)COC(=O)CSc1ccc(C(N)=O)cc1[N+](=O)[O-] (configuration not stated)	-2.3	/	/	/	/	/	/	/
CNC(=S)/N=C/NOCc1ccc(Cl)cc1Cl	101.2*	41.1*	19.4	28.8	12.4	20.0	18.9	95.3*
NNC(=O)c1cc2c(N3CCC(Cc4ccccc4)CC3)ncnc2s1	89.2*	31.5	-8.3	8.0	17.4	13.8	10.5	59.4*
Cc1ccccc1NC(=O)C(C)OC(=O)CCC(=O)c1ccccc1 (configuration not stated)	0.2	/	/	/	/	/	/	/
CCOc1ccc(-c2c(=O)n(OCC)c3ccccc3[n+]2[O-])cc1	-0.8	-21.2	-11.5	29.8	-7.6	/	/	/
O=C(COc1ccccc1[N+](=O)[O-])Nc1ccc2c(c1)OCO2	-0.3	7.4	-3.2	22.8	-12.7	/	/	/
COC(=O)c1ccc2c(c1)C(C)(C)C(/C=C/c1ccccc1O)=[N+]2C	74.8*	33.5	15.5	31.5	20.6	56.9*	45.9*	-22.3
Cc1cc(F)ccc1NS(=O)(=O)c1c(C(=O)N2CCOCC2)c(C)n(C)c1C	-1.9	-16.8	-13.9	4.1	-8.9	/	/	/
CCNC(=O)Nc1cc(S(=O)(=O)Nc2ccc(OC)cc2)ccc1N1CCOCC1	94.1*	41.0*	/	11.5	14.1	35.6*	75.0*	93.4*
CCCCn1c(N)c(N(CCC(C)C)C(=O)CSc2nc3ccccc3s2)c(=O)[nH]c1=O	0.5	/	/	/	/	/	/	/
COc1ccc(NC(=O)CSc2nnc(-c3ccoc3C)n2CCc2ccccc2)cc1	0.6	32.3	17.5	65.3	-30.9	8.5	-8.2	/
COc1ccc(OC)c2sc(N3CCN(C(=O)c4ccc5ncsc5c4)CC3)nc12	-2.8	-24.1	/	12.8	-21.7	/	/	/
Cc1cc(/C=N/n2c(COc3ccccc3)nc3ccccc3c2=O)c(O)c([N+](=O)[O-])c1	78.7*	-17.6	-6.0	91.9*	-18.3	/	/	33.3*	OX1R HTRF confirm=36.6;CHO-K1 HTRF cnt=12.2
O=C(Nc1nnc(-c2ccc(Cl)cc2)o1)c1nc2ccccc2s1	96.8*	32.4	8.4	-2.4	-3.0	-3.8	3.8	5.1	MPTP abs DR=2.62*;MPTP counter DR=12.8*
COc1ccc(CC(=O)N(C)C2CCCCC2)cc1S(=O)(=O)N1CCOCC1	24.7	-29.3	-1.0	22.7	-10.1	/	/	/
CC1CCCN(C(=O)CSc2nnc3ccccn23)C1 (configuration not stated)	-0.8	-5.7	/	-0.9	-10.3	/	/	/
Cc1cccc(NC(=S)NCC(C)CSc2ccc(Cl)cc2)c1 (configuration not stated)	89.3*	34.0	-10.4	21.1	24.0	-4.8	-4.8	93.8*
CC(Oc1ccc(Br)cc1Cl)C(=O)Nc1ccncc1 (configuration not stated)	77.1*	31.1	-3.7	4.8	25.4	32.8*	14.3	80.4*
O=C(CCN1C(=O)c2ccc([N+](=O)[O-])cc2C1=O)Nc1ccccc1C(=O)O	1.8	-19.8	-2.4	66.9	7.8	/	/	/
Cc1cc(C)nc(SCC(=O)Nc2ccc(N3CCOCC3)c(Cl)c2)n1	60.8*	32.3	10.6	55.1	21.6	20.9	30.6*	78.3*
SMILES	MPTP block	OX1R antag-1	GPR7 antagonist	OX1R antag-2	CHO parental Ca	OX1R Fluo8 conf	CHO Ca counter	MPTP counter	others
Nc1nc(C(c2ccccc2)c2ccccc2)cs1	1.9	-1.6	-10.6	21.6	-7.5	/	/	/
COC(=O)CNc1nc(C2CC2)nc2c1nnn2Cc1ccccc1Cl	1.0	-47.8	13.7	12.9	-7.8	/	/	/
Cc1ccc(C(CC(=O)N2CCCCC2)c2ccccc2)c(O)c1C (configuration not stated)	2.0	-1.9	-7.4	-12.4	-11.1	/	/	/
CCc1ccccc1N(CC(=O)N1CCc2ccccc2C1)S(C)(=O)=O	1.2	-30.6	6.5	14.3	-24.0	/	/	/
O=C(Nc1ccc(OC(F)F)c(Cl)c1)c1cccc(OC(F)F)c1	97.0*	53.2*	5.3	23.1	8.5	12.3	19.4	94.8*
Cc1csc2c(N3CCN(C(=S)Nc4ccc(C(F)(F)F)cc4)CC3)ncnc12	96.8*	37.1	-1.4	25.3	9.8	22.5	64.3*	91.8*
CCCSc1nnc(NC(=O)Nc2ccc(F)cc2)s1	85.8*	29.4	10.8	76.7*	9.4	9.7	20.8	98.5*	OX1R HTRF confirm=47.6;CHO-K1 HTRF cnt=10.5
O=C(CCc1nnc(CCC2CCCCC2)o1)NCCc1cccnc1	1.6	-5.3	-8.0	12.3	-10.7	/	/	/
COc1ccc2nc(NC(=O)C3CCCN3S(=O)(=O)c3ccc(C)cc3)sc2c1 (configuration not stated)	5.3	11.3	-21.8	79.8*	-6.5	/	/	/	OX1R HTRF confirm=50.4;CHO-K1 HTRF cnt=7.0
CC(C)c1ccc(C2=C(O)c3ccccc3C(=O)C2=O)cc1	4.5	-6.6	6.5	56.5	-4.0	/	/	/
CC(=O)NC(NC(=S)Nc1ccc(N=Nc2ccccc2)cc1)C(Cl)(Cl)Cl (configuration not stated)	94.1*	37.3	-8.4	5.3	22.8	41.3*	15.2	61.6*
N#C/C(=N\Nc1cccc([N+](=O)[O-])c1)C(=O)c1ccc(Br)cc1	92.6*	42.2*	-8.9	93.7*	25.9	21.5	50.1*	40.6*	OX1R HTRF confirm=39.0;CHO-K1 HTRF cnt=18.9*
Cc1cc(=O)[nH]c(SCC(=O)Nc2ccc(Br)cc2)c1C#N	96.0*	41.6*	2.0	92.6*	4.3	17.6	14.9	89.9*	OX1R HTRF confirm=39.6;CHO-K1 HTRF cnt=12.7
COC(=O)CNC(=O)C(NC(=O)OCc1ccccc1)C(C)C (configuration not stated)	-3.4	24.9	1.3	8.8	11.6	-44.4	0.8	/
